Laboratory results reported in ChEMBL document CHEMBL1828611, “Bisphosphonamidate clodronate prodrug exhibits potent anticancer activity in non-small-cell lung cancer cells” (J Med Chem, 2011).
Active and inactive are the calls of the source. The rule behind the calls is not given here.

Assays:
A549 [1] = experiment: Anticancer activity against human A549 cells assessed as growth inhibition up to 1 mM by MTS assay; type: functional, cell-based
Summary of the method: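 A549 cells, plated at 1.5 × 10^3 per well and left to adhere overnight, treated for 24, 48 or 72 h with compounds serially diluted in DMSO (1% DMSO final). MTS dye was added for 40 min to 2 h and absorbance read at 490 nm. Values were expressed as percent of vehicle control; IC50 was taken from nonlinear dose-response fitting.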

A549 [2] = experiment: Drug uptake in human A549 cells assessed per 10^4 cells at 10 uM after 8 hrs by LC/MS/MS analysis; type: ADME, cell-based; conditions: a549, 8 h
Summary of the method: (§1)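 A549 cells were plated at 1.3 × 10^5 per well in 6-well plates and treated at 0, 10 or 30 μM for 8 h. Cells were washed, trypsinized and counted by trypan blue, and pellets were frozen. Lysates in acetonitrile with temazepam internal standard were analysed by LC-MS-MS on a C18 column (isocratic acetonitrile/water 60:40, 0.1% formic acid). Results are reported as ng/10^4 cells.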

A549 [3] = experiment: Prodrug conversion in human A549 cells assessed as intracellular formation of methylenebis(hydrogen phosphonate) at 10 to 30 uM after 8 hrs using MTBSTFA by LC/MS/MS analysis; type: ADME, cell-based; conditions: a549, 8 h
Summary of the method: (§2)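 A549 cells, plated at 1.3 × 10^5 per well, dosed for 8 h, PBS-washed, trypsinized, counted by trypan blue, then pellets PBS-washed and frozen at −80°C. Lysate was derivatized with MTBSTFA to tetra-silyl bisphosphonate for 1 h, cooled, diluted 1:5 in acetonitrile, and analysed by LC-MS-MS (C18, isocratic acetonitrile/water 70:30, 0.1% formic acid, 0.2 mL/min). Detection was qualitative.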

A549 [4] = experiment: Anticancer activity in human A549 cells assessed as decrease in viable cells after 24 hrs by trypan blue exclusion assay; type: functional
Summary of the method: (§3)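 A549 cells (RPMI 1640, 10% FBS) were plated at 1.7 × 10^4 per well in 12-well plates, adhered overnight, and dosed from 100X DMSO stocks (final 1% DMSO). Floating and trypsinized cells were pooled, mixed 1:1 with 0.04% trypan blue and viable cells counted. Counts were expressed as percent of control per time point; EC50 is the concentration giving a 50% decrease in cell number.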

A549 [5] = experiment: Ratio of EC50 for human A549 cells after 48 hrs by trypan blue exclusion assay to IC50 for human A549 cells after 48 hrs by MTS assay; type: functional
A549 [6] = experiment: Anticancer activity in human A549 cells assessed as decrease in viable cells after 48 hrs by trypan blue exclusion assay; type: functional, cell-based; conditions: A549, 48 h; summary of the method: as §3
A549 [7] = experiment: Antiproliferative activity against human A549 cells after 72 hrs by MTS assay; type: functional, cell-based; conditions: A549, 72 h
Summary of the method: (§4)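 A549 cells were seeded at 1.5 × 10^3 per well, adhered overnight, and treated over 0.2–300 μM (final 1% DMSO). After treatment, MTS was added for 40 min–2 h and A490 read. Absorbance was converted to percent of vehicle control, and IC50 was obtained by nonlinear dose-response fit.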

A549 [8] = experiment: Anticancer activity in human A549 cells assessed as decrease in viable cells after 72 hrs by trypan blue exclusion assay; type: functional, cell-based; conditions: A549, 72 h; summary of the method: as §3
A549 [9] = experiment: Antiproliferative activity against human A549 cells after 24 hrs by MTS assay; type: functional, cell-based; conditions: A549, 24 h; summary of the method: as §4
A549 [10] = experiment: Drug uptake in human A549 cells assessed per 10^4 cells at 30 uM after 8 hrs by LC/MS/MS analysis; type: ADME, cell-based; conditions: a549, 8 h; summary of the method: as §1
A549 [11] = experiment: Antiproliferative activity against human A549 cells after 48 hrs by MTS assay; type: functional, cell-based; conditions: A549, 48 h; summary of the method: as §4
A549 [12] = experiment: Drug uptake in human A549 cells after 8 hrs by LC/MS/MS analysis; type: ADME, cell-based; conditions: a549, 8 h; summary of the method: as §1
A549 [13] = experiment: Cell cycle arrest in human A549 cells assessed as accumulation of cells in G1 phase at 3 uM after 72 hrs measured using propidium iodide staining by FACS analysis; type: functional, cell-based
Summary of the method: (§5)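 A549 cells were plated at 6.7 × 10^4 per well in 6-well plates and dosed at 0, 3 or 10 μM for 72 h (final 1% DMSO). Cells were fixed in cold 70% ethanol, then stained with 10 μg/mL propidium iodide plus RNase A for 30 min at 37°C.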

A549 [14] = experiment: Anticancer activity against human A549 cells assessed as reduction in cell viability after 72 hrs by crystal voilet staining; type: functional, cell-based
Summary of the method: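 A549 cells were plated at 1.7 × 10^4 per well in 6-well plates and dosed from 100X DMSO stocks (final 1% DMSO). After 72 h cells were washed twice with PBS, stained 5–15 min with 0.5% crystal violet in 95% EtOH, rinsed with cold water and air-dried.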

A549 [15] = experiment: Anticancer activity against human A549 cells assessed as growth inhibition at 10 to 300 uM for 72 hrs followed by 48 hrs incubation after compound wash out; type: functional, cell-based
Summary of the method: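 A549 cells exposed to 10, 30, 100 and 300 μM for 72 h, then washed to remove drug and given fresh drug-free medium; regrowth was checked after a further 48 h.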

A549 [16] = experiment: Cell cycle arrest in human A549 cells assessed as accumulation of cells in G1 phase at 10 uM after 72 hrs measured using propidium iodide staining by FACS analysis; type: functional, cell-based; summary of the method: as §5
A549 [17] = experiment: Cell cycle arrest in human A549 cells assessed as accumulation of cells in G1 phase at 3 uM after 72 hrs measured using propidium iodide staining by FACS analysis in presence of nocodazole; type: functional, cell-based
A549 [18] = experiment: Cell cycle arrest in human A549 cells assessed as accumulation of cells in G2 phase after 24 hrs measured using propidium iodide staining by FACS analysis; type: functional, cell-based
A549 [19] = experiment: Drug uptake in human A549 cells at 30 uM after 8 hrs using MTBSTFA by LC/MS/MS analysis; type: ADME, cell-based; conditions: a549, 8 h; summary of the method: as §2

| SMILES | Activity (A549 [4]) | Ratio IC50 (A549 [5]) | EC50 (A549 [6]) | IC50 (A549 [7]) | EC50 (A549 [8]) | IC50 (A549 [9]) | IC50 (A549 [11]) | further results |
| --- | --- | --- | --- | --- | --- | --- | --- | --- |
| O=P(O)(O)C(Cl)(Cl)P(=O)(O)O |  |  |  |  |  |  |  | growth inhibition (GI) (A549 [1]): inactive |
| CN(CCCCCl)P(=O)(CP(=O)(OCc1ccc([N+](=O)[O-])cc1)N(C)CCCCCl)OCc1ccc([N+](=O)[O-])cc1 (stereo unspecified) | <50% | 1.6 | 24 µM | 13 µM | 25 µM | 17 µM | 15 µM | Drug uptake (A549 [2]): 68.6 ng; Activity (A549 [3]): Active; Drug uptake (A549 [10]): 169.3 ng; Drug uptake (A549 [12]): Dose-dependent effect |
| CN(CCCCCl)P(=O)(OCc1ccc([N+](=O)[O-])cc1)C(Cl)(Cl)P(=O)(OCc1ccc([N+](=O)[O-])cc1)N(C)CCCCCl (stereo unspecified) | 57% | 3.6 | 19 µM | 4.4 µM | 16 µM | 7.6 µM | 5.2 µM | Activity (A549 [13]): Active; Activity (A549 [14]): Active; growth inhibition (GI) (A549 [15]): Active; Activity (A549 [16]): Active; Activity (A549 [17]): Active |
| COC(=O)Nc1nc2cc(C(=O)c3cccs3)ccc2[nH]1 |  |  |  |  |  |  |  | Activity (A549 [18]): Active |
| O=P(O)(O)CP(=O)(O)O [MEDRONIC ACID] |  |  |  |  |  |  |  | Drug uptake (A549 [19]): Active |
